In publication PMC3619423 (Experimental eye research, 2013):
“Also recorded” adds a separate entry of the source. No end group written: not given here.

What was measured:
protease-rich human = details: 37 °C, up to 5 h
[1] = test system: Arg-MCA hydrolyzing activity (aminopeptidase activity); assay: Arg-MCA hydrolysis; assay type: biochemical, bovine
[2] = test system: bovine lens protease-rich fraction; assay: Hydrolysis of MCA-62-70 substrate by lens protease in the presence of inhibitors; assay type: biochemical; details: for inhibition of MCA-62-70 hydrolysis: pre-incubated 30 min at 37 °C
[3] = bovine, 37 °C
[4] = bovine lens extract containing 5 mg protein; details: 37 °C, up to 16 h
[5] = test system: peptidase-rich fraction of bovine lens extract
[6] = test system: bovine lens extracts (outer cortical, inner cortical, nuclear); assay: MCA-62-70 hydrolytic activity in regions of bovine lens; assay type: biochemical; details: 1 mg protein extract, 37 °C
How it was run: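 Decapsulated bovine lenses stirred at 4 °C in 50 mM sodium phosphate, 150 mM NaCl, pH 7.2, dissolving outer cortex (about a third of wet weight), then inner cortex (about a third); remaining nucleus homogenised. Each fraction centrifuged 30,000 × g, 30 min; supernatant (1 mg protein) incubated with 25 μg MCA-62-70, 2 h, 37 °C; fluorescence read before and after (ex 326, em 398 nm).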

[7] = test system: human lens extracts (cortical, nuclear); assay: MCA-62-70 hydrolytic activity in human lenses of different age; assay type: biochemical; details: for total protease activity (MCA-62-70 hydrolyzed): water-soluble proteins
How it was run: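 Cortical and nuclear regions of frozen young, middle-aged and old human lenses separated by dissection; water-soluble extracts (1 mg protein) incubated with 25 μg MCA-62-70 substrate, 2 h, 37 °C. Fluorescence read before and after (ex 326, em 398 nm). Amount hydrolysed taken from a standard curve of trypsin-digested substrate; average ± SE of four independent experiments; one-way ANOVA with Tukey's test.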

Molecule: MCA-SEVRSDRD[Lys(Dnp)]RR-NH2
- fragment found (protease-rich human): MCA-62-68 (MCA-SEVRSDR); also recorded: MCA-62-65 (MCA-SEVR); also recorded: MCA-62-66 (MCA-SEVRS), major

Molecule: CC(C)C[C@H](NC(=O)[C@@H](O)[C@H](N)Cc1ccccc1)C(=O)O [Bestatin, reference compound]
- inhibition of Arg-MCA hydrolyzing activity (aminopeptidase activity) ([1]; protease preparation treated with bestatin): complete inhibition

Molecule: O=C(O)CN(CCOCCOCCN(CC(=O)O)CC(=O)O)CC(=O)O [EGTA, ethylene glycol tetraacetic acid]
- inhibition of MCA-62-70 hydrolysis ([2]; concentration not given): 50%

Molecule: SDRDKFVIFLDVKHF
- not cleaved [3]: αA-66-80 was not hydrolyzed

Molecule: α-crystallin: bovine lens α-crystallin, molecular chaperone protein added to the peptidase incubations
- increase of Arg-MCA hydrolysis by peptidase-rich bovine lens fraction ([1]; addition of 12.5 nmoles α-crystallin, data not shown): ~4 fold

Molecule: NC(=O)CI [Iodoacetamide]
- Relative activity (%) [2]: 97%

Molecule: Succinyl-ISEVRSDRDK-Biotin
- fragment found [4]: αA-61-65; also recorded: αA-61-66

Molecule: Succinyl-DVKHFSPEDK-Biotin
- fragment found [4]: αA-76-78; also recorded: αA-76-80; also recorded: αA-76-82, major

Molecule: O=c1oc(Cl)c(Cl)c2ccccc12 [3,4-DCI]
- inhibition of MCA-62-70 hydrolysis ([2]; 500 μM): up to 85%

Molecule: O=C(O)CN(CCN(CC(=O)O)CC(=O)O)CC(=O)O [EDTA, ethylene diamine tetraacetic acid]
- inhibition of MCA-62-70 hydrolysis ([2]; concentration not given): 50%

Molecule: RPPGFSPFR [bradykinin, Bradykinin]
- hydrolysis after 2 h [5]: complete hydrolysis
- slowing of hydrolysis rate versus peptide incubated alone [5]: 40%

Molecule: MCA-SEVRSDRD[Lys(Dnp)]RR-NH2 [MCA-62-70]
- enzymatic activity (MCA-62-70 hydrolysis) ([6]; bovine lens inner cortex): 0.10 ± 0.01 nmoles/hr/mg protein
- enzymatic activity (MCA-62-70 hydrolysis) ([6]; bovine lens nuclear region): 0.04 ± 0.003 nmoles/hr/mg protein
- enzymatic activity (MCA-62-70 hydrolysis) ([6]; bovine lens outer cortical region): 0.58 ± 0.04 nmoles/hr/mg protein
- share of total lens enzymatic activity in the cortical region ([7]; human lens cortical region, all age groups): ~90%
- total protease activity (MCA-62-70 hydrolyzed) ([7]; middle-aged (40 ± 2 years) human lenses): 7.26 ± 0.83 n moles/h
- total protease activity (MCA-62-70 hydrolyzed) ([7]; older (60 ± 2 years) human lenses): 5.49 ± 0.29 nmol/h
- total protease activity (MCA-62-70 hydrolyzed) ([7]; young (20 ± 2 years) human lenses): 8.84 ± 0.96 nmol/h
